Assay results reported in ChEMBL document CHEMBL4373648, “Anti-biofilm activity of quinazoline derivatives against Mycobacterium smegmatis” (Medchemcomm, 2019).
pIC50: −log10 of the molar value.

Tests used:
[1] = system: Mycolicibacterium smegmatis; test: Antibiofilm activity against Mycobacterium smegmatis str. MC2 155 ATCC 700084 after 48 hrs by crystal violet staining based […] assay; type: functional, organism-based; conditions: MC2 155 ATCC 700084, 48 h
In short: (§1)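 IC50 is the concentration giving 50% inhibition of biofilm formation relative to an untreated control.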

[2] = Hemolytic activity in sheep RBC at 200 uM incubated for 1 hr under shaking condition by UV-spectrophotometry relative to 1% Triton-X; type: ADME, cell-based, Ovis aries, Erythrocyte; conditions: sheep red blood cells (erythrocytes), read-out: Activity
In short: (§2)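 Red blood cells were exposed to compound, and hemolysis was expressed as percent lysis relative to 1% Triton-X. The assay served as an antibiotic toxicity screen, and 500 μM was the highest concentration tested.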

[3] = Hemolytic activity in sheep RBC at 500 uM incubated for 1 hr under shaking condition by UV-spectrophotometry relative to 1% Triton-X; type: ADME, cell-based, Ovis aries, Erythrocyte; conditions: sheep red blood cells (erythrocytes), read-out: Activity; in short: as §2
[4] = system: Mycolicibacterium smegmatis; test: Toxicity against Mycobacterium smegmatis str. MC2 155 ATCC 700084 at 60 uM assessed as planktonic growth inhibition incubated for 4 to 48 hrs followed by replating on 7H10 plates and measured after 48 hrs by time kill curve assay; type: organism-based; conditions: in vivo
In short: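 Planktonic growth curves of bacteria grown with compound at 60 μM were compared with curves from untreated cultures.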

[5] = Hemolytic index, ratio of compound concentration causing hemolysis in sheep RBC to IC50 for antibiofilm activity against Mycobacterium smegmatis str. MC2 155 ATCC 700084
In short: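 Red blood cells were exposed to compound at up to 500 μM, including 200 μM. Lysis was quantified relative to 1% Triton-X. The index was calculated as the hemolysis-causing concentration divided by the biofilm-inhibition IC50.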

[6] = system: Mycolicibacterium smegmatis; test: Antibiofilm activity against Mycobacterium smegmatis str. MC2 155 ATCC 700084 after 48 hrs by crystal violet staining based spectrophotometric assay; type: functional, organism-based; conditions: MC2 155 ATCC 700084, 48 h; in short: as §1

SMILES	pIC50 [1]	also measured
Nc1ncc2cc(NC(=O)c3cc(Cl)cc(Cl)c3)ccc2n1	4.38	
CCC(=O)Nc1ccc2nc(N)ncc2c1	4.38	
Nc1ncc2cc(NC(=O)c3cc(F)cc(F)c3)ccc2n1	4.34	
CCCc1ccc(C(=O)Nc2ccc3nc(N)ncc3c2)cc1.Cl	4.80	hemolysis at 1 h, 200 µM [2]: 14%; hemolysis at 1 h, 500 µM [3]: 25%; Activity [4]: Non-Toxic; HI [5]: > 33
CS(=O)(=O)Nc1ccc2nc(N)ncc2c1	< 4.00	
CCCCCCCCC(=O)Nc1ccc2nc(N)ncc2c1	< 4.00	
Nc1ncc2cc(NC(=O)c3ccc(Br)cc3)ccc2n1	4.36	
Cl.Nc1ncc2cc(NC(=O)c3ccc(Cl)cc3)ccc2n1	4.82	hemolysis at 1 h, 200 µM [2]: 4%; hemolysis at 1 h, 500 µM [3]: 24%; Activity [4]: Non-Toxic; HI [5]: > 33
Cc1ccc(C(=O)Nc2ccc3nc(N)ncc3c2)cc1	4.72	
CCCCc1ccc(C(=O)Nc2ccc3nc(N)ncc3c2)cc1	4.41	
CCS(=O)(=O)Nc1ccc2nc(N)ncc2c1	4.47	
Nc1ncc2cc(NC(=O)c3ccc(I)cc3)ccc2n1	< 3.70	
CCCCCCS(=O)(=O)Nc1ccc2nc(N)ncc2c1	< 4.00	
Nc1ncc2cc(NC(=O)c3ccccc3)ccc2n1	4.47	
Nc1ncc2cc(NC(=O)CCl)ccc2n1	4.37	
CCCS(=O)(=O)Nc1ccc2nc(N)ncc2c1	4.44	

SMILES	pIC50 [1]	also measured
CCCCS(=O)(=O)Nc1ccc2nc(N)ncc2c1	4.22	
CCCCCCCC(=O)Nc1ccc2nc(N)ncc2c1	< 4.00	
CCCCCCc1ccc(C(=O)Nc2ccc3nc(N)ncc3c2)cc1	4.19	
CCCCCC(=O)Nc1ccc2nc(N)ncc2c1	4.64	
CCCC(=O)Nc1ccc2nc(N)ncc2c1	4.43	
CCCCC(=O)Nc1ccc2nc(N)ncc2c1	4.59	
CCCCCCC(CCCCCC)NC(=O)CCCc1c[nH]c(N)n1		pIC50 [6]: 5.28
CCCCCc1ccc(C(=O)Nc2ccc3nc(N)ncc3c2)cc1	4.41	
CCCCCCCc1ccc(C(=O)Nc2ccc3nc(N)ncc3c2)cc1	< 4.00	hemolysis at 1 h, 200 µM [2]: 31%; hemolysis at 1 h, 500 µM [3]: 57%
CCCCCCC(=O)Nc1ccc2nc(N)ncc2c1	4.31	
Nc1ncc2cc(NS(=O)(=O)c3cccs3)ccc2n1	< 4.00	
CC(=O)Nc1ccc2nc(N)ncc2c1	4.27	
Nc1ncc2cc(NC(=O)c3ccc(F)cc3)ccc2n1	< 3.70	
Nc1ncc2cc(NC(=O)C(Cl)(Cl)Cl)ccc2n1	4.30	
CCc1ccc(C(=O)Nc2ccc3nc(N)ncc3c2)cc1	4.74	
